A selection: hits, their analogues and other compounds. The true share with any hit is near 3%.
CaV13 ICDI inh: Disruptors of the CACNA1D IQ motif to Ca2+-dependent inactivation inhibitor domain association, primary screening, Förster resonance energy transfer in intact living … | inhibition, % at 12.3 µM | 340,000 compounds, 0.098% hits | HEK cells, CFP/YFP FRET ICDI-IQ, plate reader, 10 min; percent FRET-ratio fall versus neutral wells;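 active = mean replicate inhibition of at least 30% and at least 1% of replicates passing that level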
PvdQ inh: P. aeruginosa PvdQ acylase inhibition; purified PvdQ acylase, fluorescence plate reader; inhibition, % at 10 µM; 340,000 compounds, 0.063% hits; AID 488965; in the data active = inhibition above about 30%, passing the limit was not always enough
T cruzi inh: blocks replication of Trypanosoma cruzi; T. cruzi beta-gal in NIH3T3, luminescence, 90 h; inhibition, % (no concentration beside the values); 300,000 compounds, 1.4% hits;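 active = mean inhibition across valid replicates above about 55%, limit read from the data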;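 also: signal also drops with host cell toxicity which is not excluded here; higher percent means less beta-gal luminescence so fewer parasites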
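compound dosing = single 50 nL compound addition per well in DMSO | material = NIH/3T3 host cells with β-galactosidase reporter T. cruzi | input = 5,000 host fibroblasts per well | timing = ≥90 h infection period, 3 h prior cell attachment | read-out basis = percent inhibition of parasite-derived β-gal signal | detection = GalScreen β-gal luminescence, detergent lysis, 60 min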
Glyco luc inh: N-linked glycosylation inhibition | D54 ERlucT glycosylation luciferase reporter, 24 h; percent of 100 nM tunicamycin response | 360,000 compounds, 0.23% hits | reporter increase, % at 12.5 µM;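 active = mean luciferase reporter signal, scaled so untreated is 0 and the glycosylation-blocking control 100, at or above a set limit in every replicate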;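 also: luciferase carries N-glycosylation sites so blocking glycosylation raises the light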
HSF-1 act: increases HSF-1 driven luciferase reporter signal. NIH3T3-HGL HSF-1 luciferase reporter, MG132, 8 h; 100% = twice DMSO control signal. AID 504408. activation, % at 9 µM. 300,000 compounds, 1.7% hits;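 active = mean replicate activation of at least 50% with a set share of replicates each reaching 50%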
PfHsp90 set2: inhibits growth of yeast expressing Plasmodium falciparum Hsp90; S. cerevisiae expressing PfHsp90, BacTiter-Glo ATP, 48 h; yeast lacking PDR1 and PDR3 efflux regulators; 310,000 compounds, 0.32% hits; inhibition, % at 9.4 µM;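 active = every replicate shows inhibition above about 80%, whatever the replicate mean, limit read from the data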
A number is an active result; . = inactive; ? = inconclusive; / = no result shown.

SMILES	CaV13 ICDI inh	PvdQ inh	T cruzi inh	Glyco luc inh	HSF-1 act	PfHsp90 set2
O=C(NCc1ccc2c(c1)OCO2)c1nc(S(=O)(=O)Cc2ccccc2)ncc1Cl	.	.	.	.	.	.
O=S(=O)(NC1CCCCCC1)c1ccc(Br)s1	.	.	.	.	.	88
COc1ccc(CNCCC(c2ccccc2)c2ccc3c(c2)OCO3)cc1 (stereo not given)	.	.	59	.	.	.
CC(=O)C1CCCN(C(=O)c2ccc3oc(CCc4ccccc4)nc3c2)C1 (stereo not given)	.	.	.	.	.	.
N#Cc1ccc(/C=N/NC(=O)c2cc(-c3cccs3)nc3ccccc23)cc1	.	.	.	.	60	.
CCC(C)n1c(SCC(=O)NC(=O)Nc2ccc3c(c2)OCCO3)nc2ccccc2c1=O (stereo not given)	/	.	66	.	54	.
O=C(CSc1nnc(C2CC2)n1C1CC1)N1CCN(c2ccc(O)cc2)CC1	.	/	/	.	/	/
Cc1onc(-c2ccccc2)c1C(=O)NC(=S)NNC(=O)c1ccccc1O	.	.	.	.	.	100.9
Clc1cc(Cl)c(OCc2nc(-c3ccccn3)no2)cc1Cl	.	.	.	.	110	/
O=C(Nc1nc(-c2ccco2)c(-c2ccco2)s1)c1c(F)cccc1Cl	.	.	/	.	/	.
COc1ccc2sc(N(CCCN(C)C)C(=O)c3ccc(C(=O)c4ccccc4)cc3)nc2c1	.	.	.	.	.	.
Cc1ccc(C2=Nc3ccccc3SC(c3cccc([N+](=O)[O-])c3)C2)cc1 (stereo not given)	.	.	.	.	67	.
COc1ccc(C(=O)NCc2cc(C)nc3ccccc23)cc1	.	.	.	.	.	.
CC1(C)Cc2c(C#N)c(N3CCCC3)nc(-c3ccco3)c2CO1	.	.	.	.	110.6	.
O=C(CCN1C(=O)/C(=C/c2cccs2)SC1=S)N1CCCCC1	.	.	.	50	.	.
O=C(OCc1nc2ccccc2s1)c1ccco1	.	46	.	.	.	/
Oc1c(C(Nc2cccc(C(F)(F)F)c2)c2cccnc2)ccc2cccnc12 (stereo not given)	.	.	?	.	.	.
O=C(N/N=C/c1cccc2ccccc12)c1ccccc1Cl	.	.	.	.	.	.
COc1ccccc1CNC(=O)c1ccc(NS(C)(=O)=O)cc1	.	.	.	.	.	.
CC(C)(C)S(=O)N1C[C@H]2CC(=O)C(CCO)=C2[C@@H]1CCO (stereo not given in full)	.	/	/	/	/	/
Cc1ccc2nc(NC(=O)c3cccc(-c4cc5ccccc5oc4=O)c3)sc2c1	.	/	63.7	/	.	/
O=c1c2ccccc2sn1-c1ccccc1	.	.	64.9	.	.	87.9
CCOC(=O)C1C(C(=O)OCC)C(C)(C)C1N(C)C (stereo not given)	.	/	/	.	/	/
Clc1c(CSc2nc3ccccc3o2)nc2ccccn12	/	.	.	.	86.6	.
COc1cc(CCN2C(=O)c3cccc4cccc(c34)C2=O)c(S(=O)(=O)NCCO)cc1OC	.	.	.	.	.	.
SMILES	CaV13 ICDI inh	PvdQ inh	T cruzi inh	Glyco luc inh	HSF-1 act	PfHsp90 set2
Cc1cc(Cl)ccc1C1=CC(=O)C[C@H](c2ccc(F)cc2)C1	.	.	/	.	/	.
O=[N+]([O-])c1ccc(NC(c2ccccc2)c2ccc3cccnc3c2O)cc1 (stereo not given)	.	.	/	.	/	112.5
Cc1ccc(-c2nc(-c3cccnc3)no2)c(C)c1	.	.	.	.	57	/
CC1=C(C)/C(=N\OS(=O)(=O)c2ccc(C)cc2)C=CC1=O	.	.	/	.	/	110
C/C(=N\Nc1cccc2cccnc12)c1ccccn1	.	.	76.9	.	.	.
CCOC(=O)c1c(CN2CCC(C)CC2)n(C)c2cc(Br)c(OC)cc12	.	.	.	.	94	.
COCCNC(=O)C1CCCN(Cc2ccc(C#N)cc2)CC1 (stereo not given)	.	/	/	.	/	/
CS(=O)(=O)Oc1ccc2c(c1)O/C(=C\C=C\c1ccccc1)C2=O	.	.	.	.	109	.
CCc1cc2c(=O)c(-c3nc4ccccc4[nH]3)coc2c(CN2CCCCC2C)c1O (stereo not given)	.	.	.	.	.	.
Cc1cc(NC(=O)CSc2nnc3ccc(-c4ccccc4)nn23)no1	.	/	/	.	/	/
COCCCNC(=O)C[C@H]1C[C@@]2(C(=O)OC)C(=C[C@H](COCc3ccccc3)O[C@@H]2C)N(CCC2=CCCCC2)C1=O	.	/	/	/	/	/
N#C/C(=C\c1ccc(-c2ccccc2C(=O)O)o1)c1nc2ccccc2[nH]1	.	.	.	.	.	.
O=C(NCC(c1cccnc1)N1CCN(c2ccc(F)cc2)CC1)c1ccccc1 (stereo not given)	/	.	.	.	.	.
Cn1nccc1-c1ccc(C(=O)NCc2ccc(Cl)cc2)c2occc12	/	/	/	.	/	/
O=C(N/N=C/c1ccccn1)c1cc(-c2ccc(Br)cc2)nc2ccccc12	.	.	.	.	169	106
Cc1c(N(C)S(=O)(=O)c2cccc(C(=O)NC(C)C)c2)c(=O)n(-c2ccccc2)n1C	.	.	.	.	62.2	.
O=C(/C=C/c1ccccc1)C1=C(O)C(=O)N(CCO)C1c1ccc2c(c1)OCO2 (stereo not given)	34	.	.	.	.	.
CC(NS(=O)(=O)c1cccc(C(=O)N(C)Cc2ccc(N3CCOCC3)cc2)c1)c1ccccc1 (stereo not given)	.	.	/	.	/	.
CN(C(=O)[C@@H](Cc1ccccc1)NC(=O)[C@H]1O[C@@H](n2cnc3c(=O)[nH]c(N)nc32)[C@H](O)[C@@H]1O)C1CCCCC1	.	/	/	/	/	/
C[C@H](CO)N1C[C@H](C)[C@@H](CN(C)S(=O)(=O)c2ccc(Cl)cc2)Oc2ccc(NS(=O)(=O)c3ccccc3)cc2CC1=O	.	.	/	.	/	.
CCCCCCCCCCOC(=O)Cn1c(COc2ccccc2)[n+](C)c2ccccc21	.	.	73	.	.	.
O=C(/C=C/c1cn(-c2ccccc2)nc1-c1cccnc1)N1CCCC1	.	.	.	.	.	.
CCNC(=O)C1(C)CCCN(Cc2cc(-c3ccccc3)n(C)n2)C1 (stereo not given)	.	/	/	.	/	/
Cn1c(SCc2ccccc2F)nc2cccnc21	.	.	.	.	63	/
O=[N+]([O-])c1cccc(C2CC(c3ccccc3)=NN2c2ccccc2)c1 (stereo not given)	.	.	.	.	.	.
CCOC(=O)C1CCCN(C2CCN(Cc3nc(-c4ccccc4)no3)CC2)C1 (stereo not given)	.	.	69.8	.	.	.
COC(=O)C[C@H]1C=C[C@@H](NC(=O)c2ccncc2)[C@@H](CO)O1	.	/	/	/	/	/

Source: PubChem BioAssay
